ARFGAP1 inh: rat ARFGAP1 inhibition | Q62848 | inhibition, % at 16.5 µM | Arfgap1-stimulated ARF1 GTP hydrolysis, GDP FP detection | actives 0.26% (n = 360,000);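 active = inhibition above a per-plate limit, mean inhibition of low control wells plus 3 SD, cut at about 25% in these data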
Target sequence (Q62848 1-136 limits assumed): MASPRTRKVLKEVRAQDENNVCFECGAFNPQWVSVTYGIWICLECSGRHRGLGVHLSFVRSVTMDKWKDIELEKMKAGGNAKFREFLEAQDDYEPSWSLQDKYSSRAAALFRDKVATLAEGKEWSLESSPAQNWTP
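Assay system: purified rat His6-Arfgap1 residues 1-136 (GAP domain); Reagent: human Δ17 ARF1 bound to GTP; Dosing: 16.5 µM single point, 1.26% DMSO; Times: GTP hydrolysis reaction 2 h at 25 °C; Signal: FP, GDP Alexa 633 tracer displaced from anti-GDP antibody, 620/688 nm; Measure: % inhibition from polarization.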
ASAP1 GAP inh: inhibitors of human ASAP1 ArfGAP activity. AID 624377. actives 0.19% (n = 360,000). inhibition, % at 16.5 µM. ASAP1-stimulated ARF1 GTP hydrolysis, GDP FP detection; in the data active = inhibition above about 25%
Target sequence (Q9ULH1 325-724 limits assumed): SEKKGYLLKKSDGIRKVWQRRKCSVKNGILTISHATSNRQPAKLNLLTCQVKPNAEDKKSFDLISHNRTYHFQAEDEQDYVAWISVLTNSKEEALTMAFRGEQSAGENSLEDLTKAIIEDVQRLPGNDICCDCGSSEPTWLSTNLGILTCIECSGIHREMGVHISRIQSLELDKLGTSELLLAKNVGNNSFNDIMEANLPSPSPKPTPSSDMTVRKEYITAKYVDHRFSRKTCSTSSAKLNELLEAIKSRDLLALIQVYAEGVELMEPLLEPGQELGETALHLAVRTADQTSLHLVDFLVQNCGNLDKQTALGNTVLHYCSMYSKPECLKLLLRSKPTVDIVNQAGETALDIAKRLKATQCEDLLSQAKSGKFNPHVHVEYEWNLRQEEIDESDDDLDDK
SMARCA2 activ: activators of SMARCA2 function | activation, % at 9.1 µM | MG213 cells, MMTV-luciferase reporter, dexamethasone, overnight | actives 1% (n = 370,000); in the data active = activation above about 7.8%
esBAF inh: SWI/SNF esBAF complex inhibition; reporter increase, % at 12.5 µM; actives 2% (n = 350,000); mouse ES cells, Bmi1-luciferase knock-in reporter, 24 h; 100% = twice the neutral-well signal; AID 602393; in the data active = activation above about 40%; inconclusive = no clear call, values can overlap the other calls;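 also: a rise in the Bmi1 reporter signal indicates esBAF inhibition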
Ring1 derepress: esBAF inhibition confirmed by Ring1 de-repression | shares compounds with esBAF inh | mouse ESC E14, Ring1 mRNA RT-qPCR fold change | fold change at 33 µM | 550 tested, under 10 active;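 active = Ring1 gene expression raised more than 2-fold over untreated cells in both replicates at either tested dose; inconclusive = only one replicate above 2-fold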;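 also: Ring1 transcript normalised to actin housekeeping signal by TaqMan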
Fgf4 repress: confirmation of esBAF inhibitors: Fgf4 repression in mouse ESCs. mouse ESC E14, Fgf4 mRNA qPCR fold change; hits give low values. shares compounds with esBAF inh. Fgf4 expression fold change at 33 µM. actives 4% (n = 550);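 active = Fgf4 expression under 0.8 fold of control in both repeat measurements at one or both tested doses; inconclusive = under 0.8 fold in just a single repeat measurement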;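 also: Fgf4 transcript normalised to actin in duplex TaqMan qPCR; cells exposed to compound for 24 h before lysis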
Bmi1 derepress: confirmation of esBAF inhibitors: Bmi1 de-repression in mouse ESCs. shares compounds with esBAF inh. mouse ESE14 ES cells, Bmi1 mRNA qPCR fold; hits give high values. fold change at 33 µM. 550 tested, under 10 active. AID 743180;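 active = Bmi1 expression fold change above 6 at either tested concentration, seen in replicate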;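 also: higher fold means more Bmi1 de-repression and stronger esBAF inhibition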
A549 tox SP: cytotoxicity in A549 cells; shares compounds with esBAF inh; plate reader; cell viability change % (negative = cytotoxic), % at 25 µM, hits read low; 550 tested, under 10 active; AID 743188; call rule not given here
HepG2 cytotox SP: cytotoxicity in HepG2 cells; shares compounds with esBAF inh; plate reader; hits give low values; activity change, negative = inhibition, % at 25 µM; actives 4% (n = 550); AID 743189; in the data active = activity change below about -50%
HEK293 tox SP: cytotoxicity in HEK293 cells; shares compounds with esBAF inh; plate reader; activity change, negative = inhibition, % at 25 µM, hits read low; actives 3% (n = 550); AID 743190; in the data active = activity change below about -38%, passing the limit was not always enough
Large screens that a line does not name were inactive (follow-up assays come after a bar, where shown). An excerpt weighted towards active compounds, which were near 2.6% of everything screened.

O=C(NCc1ccccn1)Nc1ccc(Br)cc1Cl	esBAF inh 56 | Ring1 derepress inactive | Fgf4 repress inactive | Bmi1 derepress inactive | A549 tox SP inactive | HepG2 cytotox SP inactive | HEK293 tox SP inactive
O=C(C[C@@H]1CC[C@H]2NC[C@@H](O)COC[C@@H]2O1)N1CCc2ccccc2C1	none (no result: ARFGAP1 inh, ASAP1 GAP inh, SMARCA2 activ)
O=C(Nc1ccc(F)c(F)c1)c1cccnc1	none
Cc1cc(NC(=O)Nc2ccc3c(ccn3C)c2)sn1	esBAF inh 81 | Ring1 derepress inactive | Fgf4 repress inactive | Bmi1 derepress inactive | A549 tox SP inactive | HepG2 cytotox SP inactive | HEK293 tox SP inactive
COc1ccc(C(=O)Nc2cc3c4c(c2)CC(=O)N4CCC3)c(OC)c1	esBAF inh 67 (no result: ARFGAP1 inh, ASAP1 GAP inh, SMARCA2 activ) | Ring1 derepress inactive | Fgf4 repress inactive | Bmi1 derepress inactive | A549 tox SP inactive | HepG2 cytotox SP inactive | HEK293 tox SP inactive
CN(C)S(=O)(=O)c1ccc2c(c1)/C(=C/c1cc3c([nH]1)CCCC3)C(=O)N2	esBAF inh 59 | Ring1 derepress 2.2 | Fgf4 repress inactive | Bmi1 derepress 7.7 | A549 tox SP inactive | HepG2 cytotox SP inactive | HEK293 tox SP inactive
Cc1ccc(-n2nnc(-c3cccnc3)n2)cc1	esBAF inh 60 | Ring1 derepress inactive | Fgf4 repress inactive | Bmi1 derepress inactive | A549 tox SP inactive | HepG2 cytotox SP inactive | HEK293 tox SP inactive
COc1ccc(N2CCN(C(=O)c3ccc(Cn4c(=S)[nH]c5ccc(N6CCOCC6)cc5c4=O)cc3)CC2)cc1	esBAF inh 68.3 | Ring1 derepress inactive | Fgf4 repress inactive | Bmi1 derepress inactive | A549 tox SP inactive | HepG2 cytotox SP inactive | HEK293 tox SP inactive
Cc1ccn2cc(C(=O)Nc3nnc(C)s3)nc2c1	esBAF inh 55 | Ring1 derepress inactive | Fgf4 repress inactive | Bmi1 derepress inactive | A549 tox SP inactive | HepG2 cytotox SP inactive | HEK293 tox SP inactive
Cn1c2ccccc2c(=O)c2cc(C#Cc3ccsc3)ccc21	esBAF inh 62 | Ring1 derepress inactive | Fgf4 repress inconclusive | Bmi1 derepress inactive | A549 tox SP inactive | HepG2 cytotox SP inactive | HEK293 tox SP inactive
Cn1c(/N=C(\N)c2ccccc2)nc2ccccc21	esBAF inh 82.9 | Ring1 derepress inactive | Fgf4 repress inactive | Bmi1 derepress inactive | A549 tox SP inactive | HepG2 cytotox SP inactive | HEK293 tox SP inactive
CO[C@@H]1CN(C)C(=O)c2ccc(NC(=O)C3CC3)cc2OC[C@H](C)N(Cc2ccncc2)C[C@@H]1C	none (no result: ARFGAP1 inh, ASAP1 GAP inh, SMARCA2 activ)
Cc1csc(NC(=O)Nc2ccc(Cl)cc2)n1	esBAF inh 60 | Ring1 derepress inactive | Fgf4 repress inactive | Bmi1 derepress inactive | A549 tox SP inactive | HepG2 cytotox SP inactive | HEK293 tox SP inactive
O=C(c1cc2c(s1)-c1ccccc1OC2)N1CCCC1	esBAF inh 76 | Ring1 derepress inactive | Fgf4 repress inactive | Bmi1 derepress inactive | A549 tox SP inactive | HepG2 cytotox SP inactive | HEK293 tox SP inactive
CCOCCCNC(=O)C(c1ccccc1)N(Cc1cccs1)C(=O)c1ccccc1O (stereo not drawn)	none (no result: esBAF inh)
CC(C)c1ccc(CNNC(=O)c2ccccc2)cc1	esBAF inh 70 | Ring1 derepress inactive | Fgf4 repress inactive | Bmi1 derepress inactive | A549 tox SP inactive | HepG2 cytotox SP inactive | HEK293 tox SP inactive
Cc1ccc(C)c(OCC(=O)O/N=C(\N)c2cccnc2)c1	none
COc1cc(N2CCCC2)ccc1[N+](=O)[O-]	none (no result: esBAF inh)
CN(C)c1ccc(N=Nc2ccccc2C(=O)OCC(=O)Nc2ccccc2C(F)(F)F)cc1	esBAF inh 54 | Ring1 derepress inactive | Fgf4 repress inactive | Bmi1 derepress inactive | A549 tox SP inactive | HepG2 cytotox SP inactive | HEK293 tox SP inactive
COC(=O)CCNC(=O)c1ccc2nc(Cc3ccc(OC)cc3)oc2c1	none
Cc1cc(N2CCOCC2)nc2ccc(NC(=O)CCC(=O)N3CCN(c4ccccc4F)CC3)cc12	esBAF inh 74 | Ring1 derepress inactive | Fgf4 repress inactive | Bmi1 derepress inactive | A549 tox SP inactive | HepG2 cytotox SP inactive | HEK293 tox SP inactive
COCC(=O)Nc1ccc2c(c1)OC[C@H](C)N(Cc1ccccn1)C[C@H](C)[C@@H](OC)CN(C)C2=O	none (no result: ARFGAP1 inh, ASAP1 GAP inh, SMARCA2 activ)
COc1ccc2c(c1)C1=NN(/C(C)=C/C(C)=O)C(c3ccc(F)cc3)C1CC2 (stereo not drawn)	none (no result: esBAF inh)
CCC(=O)Nc1ccc2c(c1)C(=O)N(C)C[C@H](OC)[C@@H](C)CN(C(=O)C1CC1)[C@H](C)CO2	none (no result: ARFGAP1 inh, ASAP1 GAP inh, SMARCA2 activ)
CC(C)Sc1nc2sc(-c3ccccc3)cc2c(=O)n1N	none
Oc1ccc(Cl)cc1C=NN1CCCCCC1	esBAF inh 66 | Ring1 derepress inactive | Fgf4 repress inactive | Bmi1 derepress inactive | A549 tox SP inactive | HepG2 cytotox SP inactive | HEK293 tox SP inactive
CN(C)c1ccc(-c2csc(C(O)c3ccc(F)cc3)n2)cc1 (stereo not drawn)	esBAF inh 82.0 | Ring1 derepress inactive | Fgf4 repress inactive | Bmi1 derepress inactive | A549 tox SP inactive | HepG2 cytotox SP inactive | HEK293 tox SP inactive
COC(=O)[C@H]1[C@H](CO)[C@H]2Cn3c(ccc(-c4ccccc4F)c3=O)[C@H]2N1Cc1ccccc1	none (no result: ARFGAP1 inh, ASAP1 GAP inh, SMARCA2 activ)
Cc1ccc(C(=O)Nc2ccc3c(c2)CCC3)cc1	none
COc1ccc(OCc2cc(C(=O)N(Cc3nccn3C)C(C)C)no2)c2ccccc12	esBAF inh 70 | Ring1 derepress inactive | Fgf4 repress inactive | Bmi1 derepress inactive | A549 tox SP inactive | HepG2 cytotox SP inactive | HEK293 tox SP inactive
CC(C)NC(=O)N(C)C[C@H]1Oc2ncc(C#CC3CCCCC3)cc2C(=O)N([C@@H](C)CO)C[C@H]1C	none (no result: ARFGAP1 inh, ASAP1 GAP inh, SMARCA2 activ)
Cc1cc(C)cc(NC(=O)c2ccc([N+](=O)[O-])o2)c1	none (no result: esBAF inh)
CO[C@@H](CN(C)C(=O)C1CCOCC1)[C@@H](C)CN([C@H](C)CO)S(=O)(=O)c1ccccc1	none (no result: ARFGAP1 inh, ASAP1 GAP inh, SMARCA2 activ)
O=S(=O)(c1ccc2ccccc2c1)N1CCN(S(=O)(=O)c2c(F)cccc2F)CC1	esBAF inh 80 | Ring1 derepress inactive | Fgf4 repress inconclusive | Bmi1 derepress inactive | A549 tox SP inactive | HepG2 cytotox SP inactive | HEK293 tox SP inactive
CO[C@@H]1CN(C)C(=O)c2cc(NC(=O)C3CCC3)ccc2OC[C@H](C)N(Cc2ccc(F)cc2)C[C@H]1C	none (no result: ARFGAP1 inh, ASAP1 GAP inh, SMARCA2 activ)
